Results published in ChEMBL document CHEMBL1821600, “Synthesis and antiviral evaluation of α-L-2'-deoxythreofuranosyl nucleosides” (Eur J Med Chem, 2011).
In brackets after ≈: the same amount, converted by molar mass. Activity calls are given as the source filed them. The rule behind the calls is not given here.

Columns and labels:
Coxsackievirus B4 = test: Antiviral activity against Coxsackievirus B4 infected in HeLa cells assessed as inhibition of virus-induced cytopathicity upto 200 uM administered after 1 hr virus adsorption period; format: functional, organism-based
Outline: (§1)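 Confluent cell monolayers (HEL for HSV-1 and HSV-2; Vero for parainfluenza-3, reovirus-1, Sindbis and Punta Toro; HeLa for Coxsackie B4 and RSV) in 96-well plates were inoculated with 100 CCID50 of virus. After 1 h adsorption, unbound virus was removed. Cells were then kept with compound at 200, 40, 8… μM. Cytopathicity was scored once untreated infected controls reached full CPE.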

Sindbis virus = test: Antiviral activity against Sindbis virus infected in Vero cells assessed as inhibition of virus-induced cytopathicity upto 200 uM administered after 1 hr virus adsorption period; format: functional, organism-based; outline: as §1
[1] = Inhibition of Herpes simplex virus type 1 thymidine kinase assessed as inhibition of [methyl-3H]dThd phosphorylation after 30 mins by scintillation counting; parameters: species or system Human alphaherpesvirus 1
Outline: (§2)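 Recombinant enzyme (TK-1, TK-2, HSV-1 TK, VZV TK or Drosophila dNK) was used in 50 mM Tris/HCl pH 8.0 with 2.5 mM MgCl2, 10 mM DTT, 0.5 mM CHAPS, 3 mg/mL BSA, 2.5 mM ATP and 1 µM [methyl-3H]dThd. Compound was added as 5-fold dilutions, and reactions ran 30 min at 37 °C, still linear. Mixtures were spotted on DE-81 disks, washed in ammonium formate, water and ethanol, then scintillation counted. IC50 was determined.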

[2] = Inhibition of varicella zoster virus thymidine kinase assessed as inhibition of [methyl-3H]dThd phosphorylation after 30 mins by scintillation counting; parameters: species or system Human alphaherpesvirus 3; outline: as §2
HeLa = test: Cytotoxicity against human HeLa cells at 100 ug/ml; format: cell-based
HEL = test: Cytotoxicity against human HEL cells at 100 ug/ml; format: cell-based
[3] = test system: Respiratory syncytial virus; test: Antiviral activity against Respiratory syncytial virus infected in HeLa cells assessed as inhibition of virus-induced cytopathicity upto 200 uM administered after 1 hr virus adsorption period; format: functional, organism-based; outline: as §1
Human betaherpesvirus 5 = test: Antiviral activity against Human cytomegalovirus infected in human HEL cells assessed as inhibition of virus-induced cytopathicity upto 200 uM administered after 1 hr virus adsorption period; format: functional, organism-based
Human alphaherpesvirus 1 [4] = test: Antiviral activity against TK-deficient Herpes simplex virus type 1 infected in HEL cells assessed as inhibition of virus-induced cytopathicity upto 200 uM administered after 1 hr virus adsorption period; format: functional, organism-based
Influenza A virus [5] = test: Antiviral activity against Influenza A virus H3N2 infected in MDCK cells assessed as inhibition of virus-induced cytopathicity upto 200 uM administered after 1 hr virus adsorption period; format: functional, organism-based
Human alphaherpesvirus 3 = test: Antiviral activity against Varicella Zoster Virus infected in human HEL cells assessed as inhibition of virus-induced cytopathicity upto 200 uM administered after 1 hr virus adsorption period; format: functional, organism-based
Feline coronavirus = test: Antiviral activity against Feline coronavirus infected in CRFK cells assessed as inhibition of virus-induced cytopathicity upto 200 uM administered after 1 hr virus adsorption period; format: functional, organism-based
Punta Toro virus = test: Antiviral activity against Punta Toro virus infected in Vero cells assessed as inhibition of virus-induced cytopathicity upto 200 uM administered after 1 hr virus adsorption period; format: functional, organism-based; outline: as §1
Thymidylate kinase = Thymidylate kinase (Mycobacterium tuberculosis, UniProt P9WKE1); test: Inhibition of Mycobacterium tuberculosis Thymidylate kinase
Human alphaherpesvirus 1 [6] = test: Antiviral activity against Herpes simplex virus type 1 infected in HEL cells assessed as inhibition of virus-induced cytopathicity upto 200 uM administered after 1 hr virus adsorption period; format: functional, organism-based; outline: as §1
[7] = test system: Human immunodeficiency virus 2; test: Antiviral activity against Human immunodeficiency virus type 2 ROD infected in human CEM cells assessed as inhibition of virus-induced giant cell formation after 4 days by microscopic method; format: functional, organism-based; conditions: CCRF-CEM; for EC50: Human immunodeficiency virus 2, ISOLATE ROD, 96 h
Outline: (§3)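 CEM cells (~3×10^5 cells/cm³) were infected with 100 CCID50/mL of HIV-1(IIIB) or HIV-2(ROD) and seeded into wells containing serial compound dilutions. After 4 days at 37 °C, giant (syncytium) cell formation was scored microscopically.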

Influenza B virus = test: Antiviral activity against influenza B virus infected in MDCK cells assessed as inhibition of virus-induced cytopathicity upto 200 uM administered after 1 hr virus adsorption period; format: functional, organism-based
Human alphaherpesvirus 2 = test: Antiviral activity against Herpes simplex virus type 2 infected in HEL cells assessed as inhibition of virus-induced cytopathicity upto 200 uM administered after 1 hr virus adsorption period; format: functional, organism-based; outline: as §1
[8] = test system: Mammalian orthoreovirus 1; test: Antiviral activity against Reovirus 1 infected in Vero cells assessed as inhibition of virus-induced cytopathicity upto 200 uM administered after 1 hr virus adsorption period; format: functional, organism-based; outline: as §1
Vaccinia virus = test: Antiviral activity against Vaccinia virus infected in HEL cells assessed as inhibition of virus-induced cytopathicity upto 200 uM administered after 1 hr virus adsorption period; format: functional, organism-based; conditions: Orthopoxvirus vaccinia
[9] = test system: Vesicular stomatitis virus; test: Antiviral activity against Vesicular stomatitis virus infected in HEL cells assessed as inhibition of virus-induced cytopathicity upto 200 uM administered after 1 hr virus adsorption period; format: functional, organism-based
[10] = Cytotoxicity against CRFK cells at 100 ug/ml; format: cell-based, Felis catus; conditions: cat
Vero = test: Cytotoxicity against african green monkey Vero cells at 100 ug/ml; format: cell-based; conditions: chlorocebus sabaeus
Influenza A virus [11] = test: Antiviral activity against influenza A virus H1N1 infected in MDCK cells assessed as inhibition of virus-induced cytopathicity upto 200 uM administered after 1 hr virus adsorption period; format: functional, organism-based
[12] = test system: Human immunodeficiency virus 1; test: Antiviral activity against Human immunodeficiency virus 1 3B infected in human CEM cells assessed as inhibition of virus-induced giant cell formation after 4 days by microscopic method; format: functional, organism-based; conditions: CCRF-CEM; for EC50: 96 h; outline: as §3
Human respirovirus 3 = test: Antiviral activity against Parainfluenza virus 3 infected in Vero cells assessed as inhibition of virus-induced cytopathicity upto 200 uM administered after 1 hr virus adsorption period; format: functional, organism-based; outline: as §1
MDCK = test: Cytotoxicity against MDCK cells at 100 ug/ml; format: cell-based, Canis lupus familiaris; conditions: dog
Deoxynucleoside kinase = molecular target: T1, Deoxynucleoside kinase (Drosophila melanogaster, UniProt Q9XZT6); test: Inhibition of Drosophila melanogaster deoxynucleoside kinase assessed as inhibition of [methyl-3H]dThd phosphorylation after 30 mins by scintillation counting; outline: as §2
T1 sequence (Q9XZT6 whole entry): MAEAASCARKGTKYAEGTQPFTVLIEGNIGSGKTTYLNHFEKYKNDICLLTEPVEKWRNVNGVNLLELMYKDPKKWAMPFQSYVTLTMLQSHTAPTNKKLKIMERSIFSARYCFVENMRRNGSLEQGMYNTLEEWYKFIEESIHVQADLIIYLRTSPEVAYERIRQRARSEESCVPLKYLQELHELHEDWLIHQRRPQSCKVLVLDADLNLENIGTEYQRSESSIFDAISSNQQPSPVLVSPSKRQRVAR

[13] = molecular target: T2, Thymidine kinase 2, mitochondrial (Homo sapiens, UniProt O00142); test: Inhibition of human mitochondrial TK2 assessed as inhibition of [methyl-3H]dThd phosphorylation after 30 mins by scintillation counting; outline: as §2
T2 sequence (O00142 whole entry): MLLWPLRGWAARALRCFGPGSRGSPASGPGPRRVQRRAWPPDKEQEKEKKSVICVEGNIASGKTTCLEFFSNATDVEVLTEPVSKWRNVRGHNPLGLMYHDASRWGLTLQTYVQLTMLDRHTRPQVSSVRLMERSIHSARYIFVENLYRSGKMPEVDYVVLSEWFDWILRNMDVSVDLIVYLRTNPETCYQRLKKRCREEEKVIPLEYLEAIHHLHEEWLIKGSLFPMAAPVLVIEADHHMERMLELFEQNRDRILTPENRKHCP

[14] = Non-competitive inhibition of Herpes simplex virus type 1 thymidine kinase assessed as inhibition of [methyl-3H]dThd phosphorylation by scintillation counting; parameters: species or system Human alphaherpesvirus 1
CCRF-CEM = test: Cytotoxicity against human CEM cells at 100 ug/ml; format: cell-based
[15] = molecular target: Thymidine kinase, cytosolic (Homo sapiens, UniProt P04183); test: Inhibition of human recombinant cytosolic TK1 assessed as inhibition of [methyl-3H]dThd phosphorylation after 30 mins by scintillation counting; outline: as §2
Thymidine kinase, cytosolic, sequence (P04183 whole entry): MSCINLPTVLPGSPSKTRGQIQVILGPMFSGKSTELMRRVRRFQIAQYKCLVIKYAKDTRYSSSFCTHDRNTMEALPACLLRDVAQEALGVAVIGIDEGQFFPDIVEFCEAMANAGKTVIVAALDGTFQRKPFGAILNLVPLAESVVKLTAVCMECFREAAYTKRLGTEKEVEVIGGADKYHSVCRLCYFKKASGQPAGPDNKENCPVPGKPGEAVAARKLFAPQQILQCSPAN

Thymidylate kinase, sequence (P9WKE1 whole entry): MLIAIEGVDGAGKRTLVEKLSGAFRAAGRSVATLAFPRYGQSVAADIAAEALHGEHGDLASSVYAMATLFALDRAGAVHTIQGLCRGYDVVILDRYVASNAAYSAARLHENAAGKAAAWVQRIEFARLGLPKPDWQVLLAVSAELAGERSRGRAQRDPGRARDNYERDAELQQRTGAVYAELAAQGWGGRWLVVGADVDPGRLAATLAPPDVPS

Cc1cn([C@H]2C[C@@H](O)CO2)c(=O)[nH]c1=O
inhibition (Coxsackievirus B4): inactive | inhibition (Sindbis virus): inactive | IC50 [1]: 14 mg/L (≈ 66 µM) | IC50 [2]: 26 mg/L (≈ 123 µM) | Activity (HeLa): Non-toxic | Activity (HEL): Non-toxic | inhibition [3]: inactive | inhibition (Human betaherpesvirus 5): inactive | inhibition (Human alphaherpesvirus 1 [4]): inactive | inhibition (Influenza A virus [5]): inactive | inhibition (Human alphaherpesvirus 3): inactive | inhibition (Feline coronavirus): inactive | inhibition (Punta Toro virus): inactive | Ki (Thymidylate kinase): 18 µM | inhibition (Human alphaherpesvirus 1 [6]): inactive | inhibition ([7]; ISOLATE ROD): inactive | inhibition (Influenza B virus): inactive | inhibition (Human alphaherpesvirus 2): inactive | inhibition [8]: inactive | inhibition (Vaccinia virus): inactive | inhibition [9]: inactive | Activity [10]: Non-toxic | Activity (Vero): Non-toxic | inhibition (Influenza A virus [11]): inactive | inhibition [12]: inactive | inhibition (Human respirovirus 3): inactive | Activity (MDCK): Non-toxic | IC50 (Deoxynucleoside kinase): ≥ 942 µM | IC50 [13]: 429 µM | Ki [14]: 20 µM | Activity (CCRF-CEM): Non-toxic

Nc1ccn([C@H]2C[C@@H](O)CO2)c(=O)n1
inhibition (Coxsackievirus B4): inactive | inhibition (Sindbis virus): inactive | IC50 [1]: > 200 mg/L | IC50 [2]: > 200 mg/L | Activity (HeLa): Non-toxic | Activity (HEL): Non-toxic | inhibition [3]: inactive | inhibition (Human betaherpesvirus 5): inactive | inhibition (Influenza A virus [5]): inactive | inhibition (Human alphaherpesvirus 3): inactive | inhibition (Feline coronavirus): inactive | inhibition (Punta Toro virus): inactive | inhibition (Human alphaherpesvirus 1 [6]): inactive | IC50 [15]: 1010 µM | EC50 [7]: > 100 mg/L | inhibition (Influenza B virus): inactive | inhibition (Human alphaherpesvirus 2): inactive | inhibition [8]: inactive | inhibition (Vaccinia virus): inactive | inhibition [9]: inactive | Activity [10]: Non-toxic | Activity (Vero): Non-toxic | inhibition (Influenza A virus [11]): inactive | EC50 [12]: > 100 mg/L | inhibition (Human respirovirus 3): inactive | Activity (MDCK): Non-toxic | IC50 (Deoxynucleoside kinase): > 1010 µM | IC50 [13]: > 1010 µM | Activity (CCRF-CEM): Non-toxic

O=c1ccn([C@H]2C[C@@H](O)CO2)c(=O)[nH]1
inhibition (Coxsackievirus B4): inactive | inhibition (Sindbis virus): inactive | IC50 [1]: > 200 mg/L | IC50 [2]: > 200 mg/L | Activity (HeLa): Non-toxic | Activity (HEL): Non-toxic | inhibition [3]: inactive | inhibition (Human betaherpesvirus 5): inactive | inhibition (Influenza A virus [5]): inactive | inhibition (Human alphaherpesvirus 3): inactive | inhibition (Feline coronavirus): inactive | inhibition (Punta Toro virus): inactive | inhibition (Human alphaherpesvirus 1 [6]): inactive | EC50 [7]: > 100 mg/L | inhibition (Influenza B virus): inactive | inhibition (Human alphaherpesvirus 2): inactive | inhibition [8]: inactive | inhibition (Vaccinia virus): inactive | inhibition [9]: inactive | Activity [10]: Non-toxic | Activity (Vero): Non-toxic | inhibition (Influenza A virus [11]): inactive | EC50 [12]: > 100 mg/L | inhibition (Human respirovirus 3): inactive | Activity (MDCK): Non-toxic | IC50 (Deoxynucleoside kinase): > 1010 µM | IC50 [13]: 303 µM | Activity (CCRF-CEM): Non-toxic

CC(=O)Nc1ccn([C@H]2C[C@@H](O)CO2)c(=O)n1
inhibition (Coxsackievirus B4): inactive | inhibition (Sindbis virus): inactive | Activity (HeLa): Non-toxic | Activity (HEL): Non-toxic | inhibition [3]: inactive | inhibition (Human betaherpesvirus 5): inactive | inhibition (Influenza A virus [5]): inactive | inhibition (Human alphaherpesvirus 3): inactive | inhibition (Feline coronavirus): inactive | inhibition (Punta Toro virus): inactive | inhibition (Human alphaherpesvirus 1 [6]): inactive | EC50 [7]: > 100 mg/L | inhibition (Influenza B virus): inactive | inhibition (Human alphaherpesvirus 2): inactive | inhibition [8]: inactive | inhibition (Vaccinia virus): inactive | inhibition [9]: inactive | Activity [10]: Non-toxic | Activity (Vero): Non-toxic | inhibition (Influenza A virus [11]): inactive | EC50 [12]: > 100 mg/L | inhibition (Human respirovirus 3): inactive | Activity (MDCK): Non-toxic | Activity (CCRF-CEM): Non-toxic

Nc1ncnc2c1ncn2[C@H]1C[C@@H](O)CO1
inhibition (Coxsackievirus B4): inactive | inhibition (Sindbis virus): inactive | IC50 [1]: > 200 mg/L | IC50 [2]: > 200 mg/L | Activity (HeLa): Non-toxic | Activity (HEL): Non-toxic | inhibition [3]: inactive | inhibition (Human betaherpesvirus 5): inactive | inhibition (Influenza A virus [5]): inactive | inhibition (Human alphaherpesvirus 3): inactive | inhibition (Feline coronavirus): inactive | inhibition (Punta Toro virus): inactive | inhibition (Human alphaherpesvirus 1 [6]): inactive | IC50 [15]: > 904 µM | EC50 [7]: > 100 mg/L | inhibition (Influenza B virus): inactive | inhibition (Human alphaherpesvirus 2): inactive | inhibition [8]: inactive | inhibition (Vaccinia virus): inactive | inhibition [9]: inactive | Activity [10]: Non-toxic | Activity (Vero): Non-toxic | inhibition (Influenza A virus [11]): inactive | EC50 [12]: > 100 mg/L | inhibition (Human respirovirus 3): inactive | Activity (MDCK): Non-toxic | IC50 (Deoxynucleoside kinase): > 904 µM | IC50 [13]: > 904 µM | Activity (CCRF-CEM): Non-toxic
